Results taken from ChEMBL document CHEMBL2062435, “Synthesis and in vitro antibacterial activity of gemifloxacin derivatives containing a substituted benzyloxime moiety” (2012).
Values after ≈ are worked out from the molar mass of the structure shown.

Legend:
Assay type in all cases: functional
Staphylococcus aureus [1] = assay: Antimicrobial activity against Staphylococcus aureus ATCC […] after 18-24 hrs by two-fold serial dilution method
Outline: (§1)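 Agar-medium twofold serial dilution against Gram-positive and Gram-negative strains; MIC taken as the lowest compound concentration giving complete inhibition of bacterial growth after incubation at 35 °C for 18-24 h.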

Staphylococcus aureus [2] = assay: Antimicrobial activity against extended spectrum beta-lactamases-producing methicillin-resistant Staphylococcus aureus 10-11 after 18-24 hrs by two-fold serial dilution method
Outline: (§2)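 Agar twofold serial dilution MIC against clinical isolates. MIC was taken as the lowest concentration giving complete inhibition of bacterial growth after incubation at 35 °C for 18-24 h.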

Staphylococcus aureus [3] = assay: Antimicrobial activity against extended spectrum beta-lactamases-producing methicillin-resistant Staphylococcus aureus 10-15 after 18-24 hrs by two-fold serial dilution method; outline: as §2
Staphylococcus aureus [4] = assay: Antimicrobial activity against extended spectrum beta-lactamases-producing methicillin-sensitive Staphylococcus aureus 10-13 after 18-24 hrs by two-fold serial dilution method; outline: as §1
Staphylococcus aureus [5] = assay: Antimicrobial activity against extended spectrum beta-lactamases-producing methicillin-sensitive Staphylococcus aureus 10-14 after 18-24 hrs by two-fold serial dilution method; outline: as §1
[6] = test system: Staphylococcus epidermidis; assay: Antimicrobial activity against extended spectrum beta-lactamases-producing methicillin-resistant Staphylococcus epidermidis 10-10 after 18-24 hrs by two-fold serial dilution method; outline: as §2
[7] = test system: Staphylococcus epidermidis; assay: Antimicrobial activity against extended spectrum beta-lactamases-producing methicillin-resistant Staphylococcus epidermidis 10-13 after 18-24 hrs by two-fold serial dilution method; outline: as §2
[8] = test system: Staphylococcus epidermidis; assay: Antimicrobial activity against extended spectrum beta-lactamases-producing methicillin-sensitive Staphylococcus epidermidis 10-11 after 18-24 hrs by two-fold serial dilution method; outline: as §1
[9] = test system: Staphylococcus epidermidis; assay: Antimicrobial activity against extended spectrum beta-lactamases-producing methicillin-sensitive Staphylococcus epidermidis 10-13 after 18-24 hrs by two-fold serial dilution method; outline: as §1
[10] = test system: Staphylococcus epidermidis; assay: Antimicrobial activity against extended spectrum beta-lactamases-producing methicillin-sensitive Staphylococcus epidermidis 10-15 after 18-24 hrs by two-fold serial dilution method; outline: as §1
Enterococcus faecalis [11] = assay: Antimicrobial activity against Enterococcus faecalis 10-5 after 18-24 hrs by two-fold serial dilution method; outline: as §1
Enterococcus faecalis [12] = assay: Antimicrobial activity against Enterococcus faecalis 10-6 after 18-24 hrs by two-fold serial dilution method; outline: as §1
Enterococcus faecalis [13] = assay: Antimicrobial activity against Enterococcus faecalis 10-7 after 18-24 hrs by two-fold serial dilution method; outline: as §1
Enterococcus faecium [14] = assay: Antimicrobial activity against Enterococcus faecium 10-5 after 18-24 hrs by two-fold serial dilution method; outline: as §1
Enterococcus faecium [15] = assay: Antimicrobial activity against Enterococcus faecium 10-9 after 18-24 hrs by two-fold serial dilution method; outline: as §1
Streptococcus pneumoniae [16] = assay: Antimicrobial activity against extended spectrum beta-lactamases-producing Streptococcus pneumoniae 10-1 after 18-24 hrs by two-fold serial dilution method; outline: as §1
Streptococcus pneumoniae [17] = assay: Antimicrobial activity against extended spectrum beta-lactamases-producing Streptococcus pneumoniae 10-4 after 18-24 hrs by two-fold serial dilution method; outline: as §1
Escherichia coli [18] = assay: Antimicrobial activity against Escherichia coli ATCC 25922 after 18-24 hrs by two-fold serial dilution method; outline: as §1
Escherichia coli [19] = assay: Antimicrobial activity against Escherichia coli 10-1 after 18-24 hrs by two-fold serial dilution method; outline: as §1
Escherichia coli [20] = assay: Antimicrobial activity against Escherichia coli 10-2 after 18-24 hrs by two-fold serial dilution method; outline: as §1
Escherichia coli [21] = assay: Antimicrobial activity against extended spectrum beta-lactamases-producing Escherichia coli 10-2 after 18-24 hrs by two-fold serial dilution method; outline: as §1
Escherichia coli [22] = assay: Antimicrobial activity against Escherichia coli 10-3 after 18-24 hrs by two-fold serial dilution method; outline: as §1
Escherichia coli [23] = assay: Antimicrobial activity against extended spectrum beta-lactamases-producing Escherichia coli 10-3 after 18-24 hrs by two-fold serial dilution method; outline: as §1
Escherichia coli [24] = assay: Antimicrobial activity against extended spectrum beta-lactamases-producing Escherichia coli 10-4 after 18-24 hrs by two-fold serial dilution method; outline: as §1
Klebsiella pneumoniae [25] = assay: Antimicrobial activity against extended spectrum beta-lactamases-producing Klebsiella pneumoniae 10-1 after 18-24 hrs by two-fold serial dilution method; outline: as §1
Klebsiella pneumoniae [26] = assay: Antimicrobial activity against Klebsiella pneumoniae 10-2 after 18-24 hrs by two-fold serial dilution method; outline: as §1
Klebsiella pneumoniae [27] = assay: Antimicrobial activity against extended spectrum beta-lactamases-producing Klebsiella pneumoniae 10-2 after 18-24 hrs by two-fold serial dilution method; outline: as §1
Klebsiella pneumoniae [28] = assay: Antimicrobial activity against Klebsiella pneumoniae 10-3 after 18-24 hrs by two-fold serial dilution method; outline: as §1
Klebsiella pneumoniae [29] = assay: Antimicrobial activity against extended spectrum beta-lactamases-producing Klebsiella pneumoniae 10-3 after 18-24 hrs by two-fold serial dilution method; outline: as §1
Klebsiella pneumoniae [30] = assay: Antimicrobial activity against Klebsiella pneumoniae 10-4 after 18-24 hrs by two-fold serial dilution method; outline: as §1
Pseudomonas aeruginosa [31] = assay: Antimicrobial activity against Pseudomonas aeruginosa 10-12 after 18-24 hrs by two-fold serial dilution method; outline: as §1
Pseudomonas aeruginosa [32] = assay: Antimicrobial activity against extended spectrum beta-lactamases-producing Pseudomonas aeruginosa 10-5 after 18-24 hrs by two-fold serial dilution method; outline: as §1
Pseudomonas aeruginosa [33] = assay: Antimicrobial activity against extended spectrum beta-lactamases-producing Pseudomonas aeruginosa 10-9 after 18-24 hrs by two-fold serial dilution method; outline: as §1
Pseudomonas aeruginosa [34] = assay: Antimicrobial activity against extended spectrum beta-lactamases-producing Pseudomonas aeruginosa 10-15 after 18-24 hrs by two-fold serial dilution method; outline: as §1
Pseudomonas aeruginosa [35] = assay: Antimicrobial activity against extended spectrum beta-lactamases-producing Pseudomonas aeruginosa 10-18 after 18-24 hrs by two-fold serial dilution method; outline: as §1
Pseudomonas aeruginosa [36] = assay: Antimicrobial activity against extended spectrum beta-lactamases-producing Pseudomonas aeruginosa 10-20 after 18-24 hrs by two-fold serial dilution method; outline: as §1
Staphylococcus aureus [37] = assay: Antimicrobial activity against methicillin-resistant Staphylococcus aureus clinical isolate after 18-24 hrs by two-fold serial dilution method; outline: as §2
[38] = test system: Staphylococcus epidermidis; assay: Antimicrobial activity against methicillin-resistant Staphylococcus epidermidis clinical isolate after 18-24 hrs by two-fold serial dilution method

| Structure (SMILES) | MIC (Staphylococcus aureus [1]) | MIC (Staphylococcus aureus [2]) | MIC (Staphylococcus aureus [3]) | MIC (Staphylococcus aureus [4]) | MIC (Staphylococcus aureus [5]) | MIC [6] | MIC [7] | MIC [8] | MIC [9] | MIC [10] | MIC (Enterococcus faecalis [11]) | MIC (Enterococcus faecalis [12]) | MIC (Enterococcus faecalis [13]) | MIC (Enterococcus faecium [14]) | MIC (Enterococcus faecium [15]) | MIC (Streptococcus pneumoniae [16]) | MIC (Streptococcus pneumoniae [17]) | MIC (Escherichia coli [18]) | MIC (Escherichia coli [19]) | MIC (Escherichia coli [20]) | also measured |
| --- | --- | --- | --- | --- | --- | --- | --- | --- | --- | --- | --- | --- | --- | --- | --- | --- | --- | --- | --- | --- | --- |
| COc1cccc(CO/N=C2\CN(c3nc4c(cc3F)c(=O)c(C(=O)O)cn4C3CC3)CC2CN)c1OC.CS(=O)(=O)O (racemic) | 0.015 µg/mL | 1 µg/mL | 4 µg/mL | 0.03 µg/mL | 0.06 µg/mL | 0.5 µg/mL | 0.25 µg/mL | 0.25 µg/mL | 0.06 µg/mL | 4 µg/mL | 0.25 µg/mL | 4 µg/mL | 1 µg/mL | 4 µg/mL | 4 µg/mL | 0.125 µg/mL | 0.06 µg/mL | 0.125 µg/mL | > 128 µg/mL | 16 µg/mL | MIC (Escherichia coli [21]): > 128 µg/mL; MIC (Escherichia coli [22]): 16 µg/mL; MIC (Escherichia coli [23]): 32 µg/mL; MIC (Escherichia coli [24]): 2 µg/mL; MIC (Klebsiella pneumoniae [25]): > 128 µg/mL; MIC (Klebsiella pneumoniae [26]): 128 µg/mL; MIC (Klebsiella pneumoniae [27]): > 128 µg/mL; MIC (Klebsiella pneumoniae [28]): 2 µg/mL; MIC (Klebsiella pneumoniae [29]): > 128 µg/mL; MIC (Klebsiella pneumoniae [30]): > 128 µg/mL; MIC (Pseudomonas aeruginosa [31]): 8 µg/mL; MIC (Pseudomonas aeruginosa [32]): 4 µg/mL; MIC (Pseudomonas aeruginosa [33]): 4 µg/mL; MIC (Pseudomonas aeruginosa [34]): 8 µg/mL; MIC (Pseudomonas aeruginosa [35]): 4 µg/mL; MIC (Pseudomonas aeruginosa [36]): 8 µg/mL; MIC50 (Staphylococcus aureus [37]): 1 µg/mL; MIC90 (Staphylococcus aureus [37]): 4 µg/mL |
| CO/N=C1\CN(c2nc3c(cc2F)c(=O)c(C(=O)O)cn3C2CC2)CC1CN (centres undefined) [GEMIFLOXACIN] | 0.06 µg/mL (≈ 0.154 µM) | 4 µg/mL (≈ 10.3 µM) | 1 µg/mL (≈ 2.57 µM) | 0.25 µg/mL (≈ 0.642 µM) | 0.06 µg/mL (≈ 0.154 µM) | 2 µg/mL (≈ 5.14 µM) | 0.5 µg/mL (≈ 1.28 µM) | 16 µg/mL (≈ 41.1 µM) | 1 µg/mL (≈ 2.57 µM) | 16 µg/mL (≈ 41.1 µM) | 1 µg/mL (≈ 2.57 µM) | 8 µg/mL (≈ 20.5 µM) | 2 µg/mL (≈ 5.14 µM) | 8 µg/mL (≈ 20.5 µM) | 8 µg/mL (≈ 20.5 µM) | 2 µg/mL (≈ 5.14 µM) | 2 µg/mL (≈ 5.14 µM) | 0.03 µg/mL (≈ 0.077 µM) | 8 µg/mL (≈ 20.5 µM) | 0.5 µg/mL (≈ 1.28 µM) | MIC (Escherichia coli [21]): 16 µg/mL (≈ 41.1 µM); MIC (Escherichia coli [22]): 0.5 µg/mL (≈ 1.28 µM); MIC (Escherichia coli [23]): 2 µg/mL (≈ 5.14 µM); MIC (Escherichia coli [24]): 8 µg/mL (≈ 20.5 µM); MIC (Klebsiella pneumoniae [25]): 16 µg/mL (≈ 41.1 µM); MIC (Klebsiella pneumoniae [26]): 0.5 µg/mL (≈ 1.28 µM); MIC (Klebsiella pneumoniae [27]): 16 µg/mL (≈ 41.1 µM); MIC (Klebsiella pneumoniae [28]): 8 µg/mL (≈ 20.5 µM); MIC (Klebsiella pneumoniae [29]): 16 µg/mL (≈ 41.1 µM); MIC (Klebsiella pneumoniae [30]): 32 µg/mL (≈ 82.2 µM); MIC (Pseudomonas aeruginosa [31]): 0.03 µg/mL (≈ 0.077 µM); MIC (Pseudomonas aeruginosa [32]): 0.5 µg/mL (≈ 1.28 µM); MIC (Pseudomonas aeruginosa [33]): 0.5 µg/mL (≈ 1.28 µM); MIC (Pseudomonas aeruginosa [34]): 1 µg/mL (≈ 2.57 µM); MIC (Pseudomonas aeruginosa [35]): 2 µg/mL (≈ 5.14 µM); MIC (Pseudomonas aeruginosa [36]): 0.5 µg/mL (≈ 1.28 µM); MIC50 (Staphylococcus aureus [37]): 2 µg/mL (≈ 5.14 µM); MIC90 (Staphylococcus aureus [37]): 8 µg/mL (≈ 20.5 µM); MIC50 [38]: 0.25 µg/mL (≈ 0.642 µM); MIC90 [38]: 8 µg/mL (≈ 20.5 µM) |
| COc1ccc(CO/N=C2\CN(c3nc4c(cc3F)c(=O)c(C(=O)O)cn4C3CC3)CC2CN)cc1OC.CS(=O)(=O)O (racemic) | 0.03 µg/mL | 0.5 µg/mL | 0.125 µg/mL | 0.5 µg/mL | 0.06 µg/mL | 0.5 µg/mL | 0.25 µg/mL | 2 µg/mL | 0.5 µg/mL | 4 µg/mL | 0.5 µg/mL | 2 µg/mL | 1 µg/mL | 4 µg/mL | 4 µg/mL | 0.5 µg/mL | 4 µg/mL | 0.06 µg/mL | 16 µg/mL | 8 µg/mL | MIC (Escherichia coli [21]): > 128 µg/mL; MIC (Escherichia coli [22]): 16 µg/mL; MIC (Escherichia coli [23]): 16 µg/mL; MIC (Escherichia coli [24]): 2 µg/mL; MIC (Klebsiella pneumoniae [25]): 64 µg/mL; MIC (Klebsiella pneumoniae [26]): 128 µg/mL; MIC (Klebsiella pneumoniae [27]): > 128 µg/mL; MIC (Klebsiella pneumoniae [28]): 4 µg/mL; MIC (Klebsiella pneumoniae [29]): > 128 µg/mL; MIC (Klebsiella pneumoniae [30]): > 128 µg/mL; MIC (Pseudomonas aeruginosa [31]): 0.03 µg/mL; MIC (Pseudomonas aeruginosa [32]): 2 µg/mL; MIC (Pseudomonas aeruginosa [33]): 8 µg/mL; MIC (Pseudomonas aeruginosa [34]): 1 µg/mL; MIC (Pseudomonas aeruginosa [35]): 4 µg/mL; MIC (Pseudomonas aeruginosa [36]): 0.06 µg/mL |
